Assay [1] addresses T1, Geranylgeranyl transferase type-2 (Rattus norvegicus, UniProt Q08602+Q08603).
T1 sequence (Q08603 whole entry): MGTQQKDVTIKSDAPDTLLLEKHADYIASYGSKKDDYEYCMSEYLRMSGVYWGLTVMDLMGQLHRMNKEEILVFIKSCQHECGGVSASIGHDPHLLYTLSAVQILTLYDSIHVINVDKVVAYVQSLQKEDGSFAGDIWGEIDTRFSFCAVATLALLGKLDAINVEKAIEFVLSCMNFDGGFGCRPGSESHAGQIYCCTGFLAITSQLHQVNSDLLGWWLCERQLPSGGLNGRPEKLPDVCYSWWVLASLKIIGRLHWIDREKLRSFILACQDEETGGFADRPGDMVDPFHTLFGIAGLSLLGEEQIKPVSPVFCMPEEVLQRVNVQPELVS
T1 sequence (Q08602 whole entry): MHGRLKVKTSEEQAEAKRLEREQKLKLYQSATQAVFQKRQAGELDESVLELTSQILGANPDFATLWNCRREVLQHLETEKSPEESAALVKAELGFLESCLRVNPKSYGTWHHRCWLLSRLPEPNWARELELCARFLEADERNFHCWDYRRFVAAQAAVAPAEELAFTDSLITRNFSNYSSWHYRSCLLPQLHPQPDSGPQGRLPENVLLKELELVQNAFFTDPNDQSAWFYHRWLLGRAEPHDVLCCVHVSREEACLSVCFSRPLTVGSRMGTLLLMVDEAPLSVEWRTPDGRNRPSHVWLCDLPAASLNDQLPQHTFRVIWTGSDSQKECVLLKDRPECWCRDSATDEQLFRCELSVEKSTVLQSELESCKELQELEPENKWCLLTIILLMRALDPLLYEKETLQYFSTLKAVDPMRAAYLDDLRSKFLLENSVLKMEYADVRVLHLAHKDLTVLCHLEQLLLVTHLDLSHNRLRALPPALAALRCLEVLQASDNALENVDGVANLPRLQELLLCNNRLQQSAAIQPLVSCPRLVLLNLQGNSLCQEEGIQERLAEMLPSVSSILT
Put plainly: Inhibition of recombinant rat RabGGTase expressed in Escherichia coli using Rab7 as substrate and [3H]geranylgeranyl pyrophosphate after 20 mins by liquid scintillation analysis.

Assay [2] has as its target geranylgeranyltransferase type-I (Rattus norvegicus, UniProt P53610+Q04631). Put plainly: Inhibition of recombinant rat GGtase-1 expressed in Escherichia coli using dansyl-GCVLL as substrate after 1.5 hrs by spectrofluorimetric analysis.
The target of assay [3] is Protein farnesyltransferase (Rattus norvegicus, UniProt Q02293+Q04631). Nature of the assay: Inhibition of recombinant rat FTase expressed in Escherichia coli using dansyl-GCVLS as substrate after 1.5 hrs by spectrofluorimetric analysis.
Assay [4] has as its target T2, Farnesyl pyrophosphate synthase (Homo sapiens, UniProt P14324).
T2 sequence (P14324 whole entry): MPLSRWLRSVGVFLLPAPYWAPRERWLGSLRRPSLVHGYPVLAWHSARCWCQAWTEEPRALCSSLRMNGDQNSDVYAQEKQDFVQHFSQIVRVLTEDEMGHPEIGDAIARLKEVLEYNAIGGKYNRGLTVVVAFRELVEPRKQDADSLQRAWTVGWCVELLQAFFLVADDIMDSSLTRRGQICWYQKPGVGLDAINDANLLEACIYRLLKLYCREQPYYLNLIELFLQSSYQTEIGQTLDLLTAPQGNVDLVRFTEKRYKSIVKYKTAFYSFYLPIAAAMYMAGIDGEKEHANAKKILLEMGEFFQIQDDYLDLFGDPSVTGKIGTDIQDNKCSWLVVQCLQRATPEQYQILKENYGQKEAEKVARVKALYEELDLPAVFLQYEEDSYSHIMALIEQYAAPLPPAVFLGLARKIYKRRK
Put plainly: Inhibition of FDPS (unknown origin) using [14C] IPP and GPP as substrate preincubated for 10 mins followed by substrate addition and measured after 30 min by liquid scintillation counting method.

For assay [5], the target named is T3, Geranylgeranyl pyrophosphate synthase (Homo sapiens, UniProt O95749).
T3 sequence (O95749 whole entry): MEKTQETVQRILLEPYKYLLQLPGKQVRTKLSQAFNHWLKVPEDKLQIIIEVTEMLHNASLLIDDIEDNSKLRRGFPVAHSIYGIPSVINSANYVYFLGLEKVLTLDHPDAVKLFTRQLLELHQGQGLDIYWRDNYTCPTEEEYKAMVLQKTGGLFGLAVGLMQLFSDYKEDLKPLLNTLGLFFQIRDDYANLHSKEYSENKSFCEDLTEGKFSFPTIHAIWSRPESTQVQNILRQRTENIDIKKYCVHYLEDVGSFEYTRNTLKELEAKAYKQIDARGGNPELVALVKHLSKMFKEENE
Put plainly: Inhibition of GGDPS (unknown origin) using [14C] IPP and FPP as substrate preincubated for 10 mins followed by substrate addition and measured after 30 min by liquid scintillation counting method.

In assay [6] the target is T4, Geranylgeranyl transferase type-2 (Homo sapiens) (UniProt P53611+Q92696). Put plainly: Inhibition of GGtase-2 in human cells assessed as minimum effective dose required for increase in intracellular lambda chain level after 48 hrs by ELISA. The format is cell-based. The procedure, abridged:
(§1)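 The lowest effective concentration in RPMI-8226 cells after 48 h requires both criteria below: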

Assay [7] addresses T4, Geranylgeranyl transferase type-2 (Homo sapiens). Put plainly: Inhibition of GGtase-2 in human cells assessed as minimum effective dose causing => 20% decrease in Rab6 level after 48 hrs by immunoblot analysis. It is filed as cell-based. The gist of the method:
as §1

For assay [8], the target named is T5, Farnesyl pyrophosphate synthase (Homo sapiens) (UniProt P14324).
T5 sequence (whole entry): T2 sequence (P14324 whole entry)

Assay [9] has as its target T5, Farnesyl pyrophosphate synthase (Homo sapiens). This is another data set of the same source.
For assay [10] the target is unchanged. Put plainly: Inhibition of FDPS in human RPMI8226 cells assessed as unmodified Rap1a level at =< 1 mM after 48 hrs by immunoblot analysis. The format is cell-based. The gist of the method:
(§2)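 RPMI-8226 cells were exposed for 48 h. The lowest effective concentration counts only when two read-outs agree. Unmodified Rap1a must be visible on immunoblot of whole-cell lysate, using an antibody that detects only unmodified protein.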

Assay [11] shares this target. Put plainly: Inhibition of FDPS in human RPMI8226 cells assessed as increase in intracellular lambda chain level at =< 1mM after 48 hrs by ELISA. The format is cell-based. The gist of the method:
(§3)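 RPMI-8226 cells were exposed for 48 h, and intracellular lambda light chain was measured by ELISA as percent of untreated control. The lowest effective concentration also requires unmodified Rap1a to be visible on whole-cell-lysate immunoblot with an unmodified-specific antibody. The ELISA rise must be statistically significant.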
In general terms: ELISA stands for enzyme-linked immunosorbent assay.

Assay [12] concerns the target T4, Geranylgeranyl transferase type-2 (Homo sapiens). Nature of the assay: Inhibition of GGtase-2 in human RPMI8226 cells assessed as increase in intracellular lambda chain at =< 1 mM level after 48 hrs by ELISA. The format is cell-based. The gist of the method: (§4)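 RPMI-8226 cells were incubated 48 h with the compound or medium alone. Intracellular lambda light chain was quantified by ELISA and expressed as percent of untreated control (mean ± SD, n=3). Significance versus control was judged by t-test, p<0.05.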

Assay [13] shares this target. Nature of the assay: Inhibition of GGtase-2 in human RPMI8226 cells assessed as decrease in Rab6 level at =< 1 mM after 48 hrs by immunoblot analysis relative to control. It is filed as cell-based. The gist of the method:
(§5)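 After 48 h treatment, RPMI-8226 cells were extracted with Triton X-114 to give a detergent (membrane) fraction, which was immunoblotted for Rab6. Rab6 band density was normalized to calnexin and expressed relative to untreated cells. Blots are representative of three independent studies.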
For orientation: Immunoblotting shows a protein as a band on a membrane.

Assay [14] addresses T6, Protein farnesyltransferase (Homo sapiens) (UniProt P49354+P49356). Nature of the assay: Inhibition of FTase in human RPMI8226 cells assessed as disruption of H-ras farnesylation after 48 hrs by immunoblot analysis. The format is cell-based.
The target in assay [15] is T7, Geranylgeranyl transferase type I (Homo sapiens) (UniProt P49354+P53609). Nature of the assay: Inhibition of GGtase-1 in human RPMI8226 cells assessed as disruption of Rap1a geranylgeranylation after 48 hrs immunoblot analysis. The format is cell-based.
Assay [16] addresses T5, Farnesyl pyrophosphate synthase (Homo sapiens). Put plainly: Inhibition of FDPS in human RPMI8226 cells assessed as unmodified Rap1a level at =< 5 mM after 48 hrs by immunoblot analysis. It is filed as cell-based. The procedure, abridged: as §2
For assay [17] the target is unchanged. Put plainly: Inhibition of FDPS in human RPMI8226 cells assessed as increase in intracellular lambda chain level at =< 5 mM after 48 hrs by ELISA. It is filed as cell-based. The procedure, abridged:
as §3

For assay [18], the target named is T4, Geranylgeranyl transferase type-2 (Homo sapiens). Put plainly: Inhibition of GGtase-2 in human cells assessed as increase in intracellular lambda chain at =< 5 mM level after 48 hrs by ELISA. It is filed as cell-based. The gist of the method:
as §4

Assay [19] has the same target. Nature of the assay: Inhibition of GGtase-2 in human cells assessed as decrease in Rab6 level at =< 5 mM after 48 hrs by immunoblot analysis relative to control. It is filed as cell-based. The procedure, abridged: as §5
Assay [20] has as its target T6, Protein farnesyltransferase (Homo sapiens). Nature of the assay: Inhibition of FTase in human RPMI8226 cells assessed as disruption of H-ras farnesylation at 10 to 100 uM incubated for 48 hrs by immunoblot analysis. It is filed as cell-based.
For assay [21], the target named is T7, Geranylgeranyl transferase type I (Homo sapiens). Put plainly: Inhibition of GGtase-1 in human RPMI8226 cells assessed as disruption of Rap1a geranylgeranylation at 10 to 100 uM incubated for 48 hrs by immunoblot analysis. It is filed as cell-based.
In assay [22] the target is T4, Geranylgeranyl transferase type-2 (Homo sapiens). Nature of the assay: Inhibition of GGtase-2 in human RPMI8226 cells assessed as accumulation of intracellular lambda light chain level at 10 to 100 uM after 48 hrs by immunoblot analysis. The format is cell-based.
Assay [23] has as its target T6, Protein farnesyltransferase (Homo sapiens). Put plainly: Inhibition of FTase in human RPMI8226 cells assessed as disruption of H-ras farnesylation at 10 to 100 uM after 48 hrs in presence of lovastatin by immunoblot analysis. It is filed as cell-based. The procedure, abridged: (§6)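 Whole-cell lysates were then immunoblotted for H-Ras and unmodified Rap1a, using an antibody specific to the unprenylated protein. β-tubulin was the loading control.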

The target of assay [24] is T7, Geranylgeranyl transferase type I (Homo sapiens). Nature of the assay: Inhibition of GGtase-1 in human RPMI8226 cells assessed as disruption of Rap1a geranylgeranylation at 10 to 100 uM after 48 hrs in presence lovastatin by immunoblot analysis. The format is cell-based. The gist of the method:
as §6

The next assay is filed under the species Homo sapiens. Nature of the assay: Selectivity ratio of IC50 for GGDPS (unknown origin) to IC50 for FDPS (unknown origin).
Assay [25] deals with T6, Protein farnesyltransferase (Homo sapiens). Put plainly: Inhibition of FTase in human RPMI8226 cells assessed as disruption of H-ras farnesylation at 0.5 uM after 48 hrs by immunoblot analysis. It is filed as cell-based.
The target in assay [26] is T7, Geranylgeranyl transferase type I (Homo sapiens). Nature of the assay: Inhibition of GGtase-1 in human RPMI8226 cells assessed as disruption of Rap1a geranylgeranylation at 0.5 uM after 48 hrs by immunoblot analysis. The format is cell-based.

The record followed here is ChEMBL document CHEMBL4312018, “Novel benzimidazole phosphonates as potential inhibitors of protein prenylation” (Bioorg Med Chem Lett, 2019).

Broadly, the IC50 is the concentration that inhibits the measured activity by half.

Activity calls are given as the source filed them.

As for `CC(Cn1cnc2ccccc21)(C(=O)O)P(=O)(O)O` (stereo unspecified), the IC50 in [1] is 810 µM; in [2], more than 1000 µM; in [3], more than 1000 µM; in [4] it was more than 100 µM; in assay [5], more than 100 µM. Also, the LED in [6], in [7], in assay [8] and in [9] was 5 mM throughout.

Turning to `CC(Cn1cnc2ccccc21)(P(=O)(O)O)P(=O)(O)O`, the IC50 in [1] is more than 1000 µM; in assay [2], more than 1000 µM; in assay [3], more than 1000 µM; in assay [4] it was 1 µM; in [5] it was more than 100 µM. Further, the inhibition result in assay [10], in [11], in assay [12], in assay [13], in assay [14] and in assay [15] was “inactive” each time.

Regarding `O=C(O)C(Cn1cnc2cc(F)c(F)cc21)P(=O)(O)O` (stereo unspecified), the IC50 in assay [1] is more than 1000 µM; in assay [2], 145 µM; in [3], 450 µM; in [4], more than 100 µM; in assay [5], more than 100 µM. Besides, the inhibition entry in [16], in assay [17], in [18] and in [19] was “inactive” each time.

Consider `O=P(O)(O)C(Cn1cnc2ccccc21)P(=O)(O)O`, for which the IC50 in assay [1] is more than 1000 µM; in [2], more than 1000 µM; in [3], 830 µM; in [4], 0.024 µM; in assay [5], 20.5 µM. Moreover, in assay [7], the LED was 0.025 mM. Also, the inhibition entry in [20], in assay [21], in assay [22], in assay [23] and in assay [24] was “Active” throughout.

As for `Cc1cc2ncn(CC(C(=O)O)P(=O)(O)O)c2cc1C` (stereo unspecified), the IC50 in [1] was more than 1000 µM; in assay [2], more than 1000 µM; in [3] it was more than 1000 µM; in assay [4], more than 100 µM; in [5], more than 100 µM. Further, the inhibition entry in [16], in assay [17], in [18] and in assay [19] was “inactive” in each case.

For the compound `O=P(O)(O)C(Cn1cnc2cc(F)c(F)cc21)P(=O)(O)O`, the IC50 came out at 738 µM in [1]; 122 µM in assay [2]; 340 µM in [3]; 0.15 µM in assay [4]; 87 µM in [5]. For the same compound, in the assay filed under Homo sapiens, the Ratio IC50 turned out to be 580. In addition, the LED in assay [6], in assay [7], in assay [8] and in [9] was 0.5 mM throughout.

In the case of `CC[C@H](C)C(=O)O[C@H]1C[C@@H](C)C=C2C=C[C@H](C)[C@H](CC[C@@H]3C[C@@H](O)CC(=O)O3)[C@H]21`, the inhibition result in [25] and in [26] was “Active” each time.
